Laboratory results as given in PubChem BioAssay AID720508 (The Scripps Research Institute Molecular Screening Center, 2013).
About 500 (0.14%) of roughly 370,000 compounds were called active. Shown is part of a subset that was picked to be rich in actives. Values without a mark were called inactive.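 How the source made its calls: active means inhibition above the mean of compounds falling within the control limits plus 3 SD of them (cut at about 14% in these data); inactive means the rest.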

What follows are molecules tested against Fibrinogen beta chain (Homo sapiens) (UniProt P02675) (assay: small molecules displacing Tn7 from DD(E) complex – biochemical, fluorescence polarization, human fibrin, Tn7 probe, primary screen (AID 720508;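 further: 0% = plate median of compound wells and 100% = 10 µM Aha-Tn7 peptide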)). Settings: FP displacement of FITC-Tn7 peptide from fibrin DD(E); at 8.3 µM; hits give high values; 0% = median of compound wells per plate.
Sequence of Fibrinogen beta chain (Homo sapiens) (P02675 whole entry, looked up): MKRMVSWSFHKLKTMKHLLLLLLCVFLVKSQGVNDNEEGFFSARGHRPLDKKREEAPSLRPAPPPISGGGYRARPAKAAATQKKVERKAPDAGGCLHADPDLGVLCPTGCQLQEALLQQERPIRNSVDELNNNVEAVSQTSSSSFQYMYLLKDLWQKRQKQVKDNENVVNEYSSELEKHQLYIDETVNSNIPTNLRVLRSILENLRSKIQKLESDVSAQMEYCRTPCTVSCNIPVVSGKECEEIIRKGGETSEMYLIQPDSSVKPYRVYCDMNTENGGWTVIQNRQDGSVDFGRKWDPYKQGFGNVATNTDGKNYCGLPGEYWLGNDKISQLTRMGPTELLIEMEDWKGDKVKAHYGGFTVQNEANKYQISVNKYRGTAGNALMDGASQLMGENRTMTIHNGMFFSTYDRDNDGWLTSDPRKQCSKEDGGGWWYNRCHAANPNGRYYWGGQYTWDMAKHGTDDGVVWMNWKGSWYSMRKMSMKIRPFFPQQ
Summary of the method: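 System: human fibrin DD(E); quantity: Fibrin-DD(E) at 2 µM final; also added: fluorescent Tn7 probe at 0.1 µM; compound dosing: single nominal test concentration of 8.3 µM per compound; schedule: 10 min preincubation, 3 h with tracer, room temperature; detection: fluorescence polarization of the labelled Tn7 tracer; repeats: one replicate per compound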

Structure (SMILES)	inhibition
O=C(/C=C/c1ccccc1[N+](=O)[O-])NCC1CCCO1 (stereo unspecified)	14.7% (active)
NC(=O)c1cc(S(=O)(=O)N2CCCC2)ccc1OCc1ccc(F)cc1	0.91%
Brc1ccc(-c2nn[nH]n2)cc1	-4.35%
CC1CC1C(=O)OCC(=O)c1c(N)n(C)c(=O)n(C)c1=O (stereo unspecified)	-2.99%
C=CCn1c(COc2ccc(F)cc2)nnc1SCC(=O)Nc1cccc(S(N)(=O)=O)c1	2.08%
CC(C)CC(=O)c1c[nH]c(C(=O)NCc2ccccc2)c1	-1.06%
COc1ccc(C(=O)N(C)Cc2ccc(OC)c(OC)c2OC)cc1S(=O)(=O)N1CCOCC1	-8.78%
Cc1ccc(N(C(=O)C(F)(F)F)C(C(=O)NC2CCCCC2)c2ccncc2)cc1C (stereo unspecified)	5.16%
COC(=O)[C@H](C(C)C)N1CCc2nnn(Cc3ccc(C)cc3)c2-c2ccccc2S1(=O)=O	5.12%
Cn1c(CC(=O)NNC(=O)c2ccccc2F)nc2ccccc21	14.2% (active)
O=S(=O)(c1cccc(-c2nnc(SC(F)F)n2-c2ccccc2)c1)N1CCCCC1	3.4%
CO[C@H]1[C@@H]2C=CO[C@@H](O[C@H]3O[C@@H](CO)[C@H](O)[C@@H](O)[C@@H]3O)[C@@H]2[C@@]2(CO)O[C@@H]12	-5.28%
COCc1cc(=O)n2[nH]c(C)c(-c3ccccc3)c2n1	-2.38%
Cc1ccc(S(=O)(=O)c2c[nH]c3ccc(Cl)cc3c2=O)cc1	-0.42%
CCNC(=O)c1cccc(NC(=O)C2CC(=O)N(CCc3ccccc3)C2)c1 (stereo unspecified)	8.78%
CCC(C)[C@H](NC(=O)N1c2ccccc2NC(=O)[C@@H]1C(C)C)C(=O)N[C@@H](Cc1ccccc1)C(=O)O (stereo partly specified)	-4.14%
O=C1C(=O)N(CCCN2CCOCC2)C(c2ccc([N+](=O)[O-])cc2)/C1=C(\O)c1ccc2c(c1)OCCO2 (stereo unspecified)	-0.14%
COc1ccc(S(=O)(=O)N2CCOCC2)cc1NC(=O)CSc1nnc(NC2CC2)s1	-0.34%
O=C(COC(=O)c1ccc(O)cc1)Nc1nccs1	6.41%
Cc1cc2occ(CC(=O)NNC(=O)c3ccccc3F)c2cc1C	-1.71%
CCN(CC)C(=O)CSC(Nc1cccc(F)c1)=C(C#N)C#N	2.96%
CC(=O)c1cc(-c2ccccc2)n(CCC(=O)NC2CCCCCC2)c1C	-2.95%
COCCNC(=O)CSc1nc2c(n1-c1ccccc1)CCCC2	-3.74%

Structure (SMILES)	inhibition
COc1ccc(-c2csc(C(O)c3cccc(Cl)c3)n2)cn1 (stereo unspecified)	-9.22%
COc1ccc(NC(=O)NNC(=O)COc2cc(C)c(Cl)c(C)c2)c(OC)c1	-5.88%
CC1(C)CC(=O)C(C2c3ccccc3S(=O)(=O)c3ccccc32)C(=O)C1	2.44%
CC1CCCCC12NC(=O)N(CC(=O)OCc1c(F)cccc1Cl)C2=O (stereo unspecified)	5.49%
CN(CC(=O)Nc1ccc(F)c(F)c1F)C(=O)C1CC(=O)N(C2CCCC2)C1 (stereo unspecified)	0.71%
Cc1cc2nc3c(=O)[nH]c(=O)nc-3n(C[C@H](O)[C@H](O)[C@H](O)CO)c2cc1C	24.1% (active)
COc1ccc(C(=O)OCC(=O)NCC2CCCO2)cc1[N+](=O)[O-] (stereo unspecified)	2.02%
Cc1cccc(NC(=O)c2ccc(S(=O)(=O)N(C)CC3CCCO3)cc2)c1C (stereo unspecified)	-10%
Cc1cc(C(=O)COc2ccc(Br)cc2F)c(C)n1C1CC1	1.64%
O=C(NCCCN1CCCCC1)C1CCCN(c2ncnc3c2nc2n3CCCCC2)C1 (stereo unspecified)	-0.83%
O=S1(=O)CC(N2CCN(Cc3ccccc3F)CC2)CN1Cc1cn(Cc2cccc(C(F)(F)F)c2)nn1 (stereo unspecified)	1.27%
O=C(COC(=O)c1cc([N+](=O)[O-])ccc1NCc1ccccc1)NC1CCCCC1	-0.23%
COc1ccc(S(=O)(=O)N(C)CC(=O)N2CCCC2)cc1Cl	-5.85%
CC(C)(C)OC(=O)N1CCC(C(=O)Nc2cccc(C(=O)NCCc3ccccc3)c2)CC1	-2.62%
Nc1ccc2nc3c(=O)[nH]c(=S)[nH]c3nc2c1	7.86%
COc1cc2c(cc1OC)CC1(CCCCC1)N=C2	3.18%
Nc1nc2n(n1)C(c1ccco1)CC(c1ccc(Cl)c(Cl)c1)N2 (stereo unspecified)	-5.38%
COc1ccc(S(=O)(=O)N2CCN(C(C)C(=O)Nc3ccc(C(C)C)cc3)CC2)cc1 (stereo unspecified)	2.11%
COc1ccc(S(=O)(=O)c2c[nH]c(=S)[nH]c2=O)cc1Cl	14.8% (active)
O=C(COC(=O)c1ccc([N+](=O)[O-])cc1Cl)NC(=O)c1ccccc1	17.7% (active)
O=C(N=C1SC2CS(=O)(=O)CC2N1Cc1ccccc1)c1ccccc1 (stereo unspecified)	8.78%
Cc1cc(=O)[nH]c2nnnn12	-1.23%
Cc1nn(C)c(C)c1S(=O)(=O)N1CCc2ccccc21	-4.06%

Structure (SMILES)	inhibition
COC(=O)CNC(=O)C(CCSC)NC(C)=O (stereo unspecified)	3.11%
Cc1ccccc1-c1csc(C(O)c2cccc(Cl)c2)n1 (stereo unspecified)	-0.35%
Cc1cc(C(=O)OC(C)C(=O)NC2CCCCC2C)c(C)o1 (stereo unspecified)	-2.98%
Clc1ccc(CN2CCCCCC2)cc1Cl	1.42%
O=C1NC(=Nc2ccc(Cl)cc2)SC1Cc1cccc(Cl)c1Cl (stereo unspecified)	0.11%
COc1cccc(N2CC(NS(=O)(=O)c3ccc(Cl)cc3)CC2=O)c1 (stereo unspecified)	-2.23%
O=C(CSc1nncn1-c1cccnc1)N1CCOCC1	-3.73%
CSCC[C@H](NC(=O)NCc1cccs1)C(=O)O	1.72%
CC1(C)C/C(=C(/C#N)C(N)=O)CCO1	-4%
COC(=O)CSc1snnc1-c1ccc(Cl)c(Cl)c1	-4.58%
Cc1cc(C)c2nc3nc(C)cc(C)c3c(N)c2c1	3.42%
COc1ccccc1/C=C/C(=O)OCC(=O)NC1CCCCCC1	8.08%
O=C(COC(=O)CCOc1ccccc1)Nc1cc(S(=O)(=O)N2CCCCC2)ccc1Cl	3.01%
CC(=O)c1ccc(NC(=O)CCNS(=O)(=O)c2cc(Br)cnc2N)cc1	1.85%
Cc1cc(NC(=O)C(C)SCC(=O)Nc2cccc(S(=O)(=O)N3CCCCCC3)c2)no1 (stereo unspecified)	6.6%
COc1cccc(N2CC(NS(=O)(=O)c3cccs3)CC2=O)c1 (stereo unspecified)	15.4% (active)
CCCNC(=O)C(=O)Nc1cc2c3c(c1)CCC(=O)N3CCC2	0.54%
C=C(C)C#CC(Cc1ccccc1)N(CC1CC1)/C(N)=N/C(=O)OCc1ccccc1 (stereo unspecified)	1.85%
Cc1ccc(-c2nc(-c3cccnc3)sc2CC(=O)Nc2ccc(C)c(Cl)c2)cc1	-4.07%
NC(=O)c1ccc(N2CCCC2)nc1	2.52%
CCC(C(=O)OC)n1cnc2c(oc3ccccc32)c1=O (stereo unspecified)	6.68%
O=C(NCc1ccccc1)C1CCCN(c2nc3ccsc3c(=O)s2)C1 (stereo unspecified)	-2.86%
CN1c2ccc(C=O)c3c(C=O)ccc(c23)N(C)C1(C)C	16.9% (active)

Structure (SMILES)	inhibition
O=C(Cn1cnc2ccccc2c1=O)NNC(=O)c1ccccc1F	-3.62%
COC(=O)CNc1nc(Cl)nc(N2CCC(C)CC2)n1	7.41%
S=C(NC1CCCCC1)NN1CCOCC1	4.52%
O=c1o[nH]c(-c2ccccc2)c1N=Nc1c(F)cccc1Cl	1.8%
O=C(Cn1cnc2ccccc2c1=O)Nc1cccc(S(=O)(=O)N2CCCCC2)c1	-0.43%
CC(C)CNC(=O)COC(=O)/C=C/c1ccccc1[N+](=O)[O-]	2.51%
CCO/N=C(/C)c1c(O)cc(-c2ccccc2)n(-c2ccccc2)c1=O	0.3%
O=C(NCc1ccc(F)cc1F)[C@@H]1CCCN1C(=O)[C@@H]1CCCN1C(=O)c1cccc(Cl)c1	-9.38%
O=C(NCc1ccccc1)c1cccc(NC(=O)C2CCCCC2)c1	15.5% (active)
O=C(OCC(=O)N1CCN(C(=O)c2ccco2)CC1)c1ccccc1Cc1ccccc1	-2.57%
CN(Cc1ccccc1)CC(O)COc1ccc(CNCc2cc3ccccc3s2)cc1 (stereo unspecified)	5.14%
COc1cccc(N2CC(NC(=O)c3ccc4ccccc4c3)CC2=O)c1 (stereo unspecified)	6.86%
Cc1cc2nc3c(=O)n(Cc4ccccc4)c(=O)[nH]c3nc2cc1N	25.7% (active)
CCCCNC(=O)C[C@@H]1C[C@@]2(C(=O)OCC)CCC=C2N(Cc2cccc3ccccc23)C1=O	-3.28%
COc1cccc2c1C(=O)c1c(O)c3c(c(O)c1C2=O)CC(O)(C(C)=NNC(=O)c1ccc(Cl)c(Cl)c1)CC3OC1CC(N)C(O)C(C)O1 (stereo unspecified)	27% (active)
Cc1cccc(C)c1Nc1c(-c2ccccc2O)nc2ncccn12	2.35%
O=C(COC(=O)/C=C/c1ccc(OC(F)F)cc1)NC1CCCCC1	13.9% (active)
COCCCNC(=O)Cc1ccc(-n2c(C)nc3cccnc32)cc1	1.6%
COc1cc(OC)c(C(=S)N2CCCC2)cc1OC	2.99%
Cc1ccc(S(=O)(=O)CC(=O)Nc2sc(C)c(C)c2C(N)=O)cc1	-0.13%
CC(OC(=O)CN1C(=O)COc2ccccc21)C(=O)NCc1ccc(F)cc1 (stereo unspecified)	-2.52%
O=C(COC(=O)CNS(=O)(=O)c1ccccc1)NC12CC3CC(CC(C3)C1)C2	2.98%
